ChEMBL document CHEMBL1165965, “Synthesis and structure-activity relationships of 1,2,3,4-tetrahydropyrido[2,3-b]pyrazines as potent and selective inhibitors of the anaplastic lymphoma kinase” (Bioorg Med Chem, 2010)

Legend:
[1] = target: Calcium/calmodulin-dependent protein kinase type 1 (Homo sapiens) (UniProt Q14012); experiment: Inhibition of CAMK1 at 1 uM
Method in brief: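 Ambit KINOMEscan screen at a single concentration across a 250–400 kinase panel, recorded as percent inhibition. Selectivity was expressed as S(90), the fraction of kinases inhibited >90%.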

[2] = target: T1, Dual specificity tyrosine-phosphorylation-regulated kinase 2 (Homo sapiens) (UniProt Q92630); experiment: Inhibition of DYRK2 at 1 uM
T1 sequence (whole entry): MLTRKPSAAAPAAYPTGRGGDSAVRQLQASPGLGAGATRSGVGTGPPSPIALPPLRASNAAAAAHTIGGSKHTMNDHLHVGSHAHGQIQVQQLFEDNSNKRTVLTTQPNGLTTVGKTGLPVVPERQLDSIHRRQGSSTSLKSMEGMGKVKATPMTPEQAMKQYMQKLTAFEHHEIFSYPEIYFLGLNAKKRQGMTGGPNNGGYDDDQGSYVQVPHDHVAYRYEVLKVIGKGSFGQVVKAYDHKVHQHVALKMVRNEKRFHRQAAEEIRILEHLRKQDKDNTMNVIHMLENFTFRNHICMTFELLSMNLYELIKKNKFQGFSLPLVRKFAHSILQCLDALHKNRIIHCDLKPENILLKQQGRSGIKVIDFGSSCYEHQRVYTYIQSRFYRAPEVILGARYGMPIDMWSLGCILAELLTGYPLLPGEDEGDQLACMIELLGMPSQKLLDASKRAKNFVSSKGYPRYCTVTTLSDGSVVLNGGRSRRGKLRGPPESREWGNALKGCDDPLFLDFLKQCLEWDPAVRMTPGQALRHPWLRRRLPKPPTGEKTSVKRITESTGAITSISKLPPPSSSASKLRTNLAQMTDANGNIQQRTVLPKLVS

[3] = target: Ribosomal protein S6 kinase alpha-5 (Homo sapiens) (UniProt O75582); experiment: Inhibition of RPS6KA5 C-terminal domain2 at 1 uM
Ribosomal protein S6 kinase alpha-5 (Homo sapiens), sequence (O75582 whole entry, looked up, the tested form may be a part): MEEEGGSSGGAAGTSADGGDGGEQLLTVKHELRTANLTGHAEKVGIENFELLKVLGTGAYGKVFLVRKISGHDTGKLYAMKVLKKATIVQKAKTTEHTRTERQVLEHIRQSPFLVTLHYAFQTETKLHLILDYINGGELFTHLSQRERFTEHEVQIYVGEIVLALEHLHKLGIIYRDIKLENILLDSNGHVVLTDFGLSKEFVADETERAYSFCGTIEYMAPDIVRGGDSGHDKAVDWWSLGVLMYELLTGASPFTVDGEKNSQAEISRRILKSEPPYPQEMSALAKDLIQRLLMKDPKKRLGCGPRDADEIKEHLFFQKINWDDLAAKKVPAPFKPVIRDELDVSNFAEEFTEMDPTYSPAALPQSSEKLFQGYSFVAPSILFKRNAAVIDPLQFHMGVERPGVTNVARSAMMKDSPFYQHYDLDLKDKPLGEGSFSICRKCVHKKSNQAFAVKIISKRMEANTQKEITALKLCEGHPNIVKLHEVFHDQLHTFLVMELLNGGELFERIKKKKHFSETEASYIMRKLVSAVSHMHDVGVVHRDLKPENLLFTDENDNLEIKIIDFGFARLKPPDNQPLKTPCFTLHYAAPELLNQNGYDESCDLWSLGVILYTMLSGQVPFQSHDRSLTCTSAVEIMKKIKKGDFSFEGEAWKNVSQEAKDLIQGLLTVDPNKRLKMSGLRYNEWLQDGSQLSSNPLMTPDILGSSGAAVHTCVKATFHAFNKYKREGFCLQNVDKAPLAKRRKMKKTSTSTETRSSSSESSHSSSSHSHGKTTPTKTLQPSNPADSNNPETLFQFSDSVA

[4] = target: Serine/threonine-protein kinase 33 (Homo sapiens) (UniProt Q9BYT3); experiment: Inhibition of STK33 at 1 uM
Serine/threonine-protein kinase 33 (Homo sapiens), sequence (Q9BYT3 whole entry, looked up): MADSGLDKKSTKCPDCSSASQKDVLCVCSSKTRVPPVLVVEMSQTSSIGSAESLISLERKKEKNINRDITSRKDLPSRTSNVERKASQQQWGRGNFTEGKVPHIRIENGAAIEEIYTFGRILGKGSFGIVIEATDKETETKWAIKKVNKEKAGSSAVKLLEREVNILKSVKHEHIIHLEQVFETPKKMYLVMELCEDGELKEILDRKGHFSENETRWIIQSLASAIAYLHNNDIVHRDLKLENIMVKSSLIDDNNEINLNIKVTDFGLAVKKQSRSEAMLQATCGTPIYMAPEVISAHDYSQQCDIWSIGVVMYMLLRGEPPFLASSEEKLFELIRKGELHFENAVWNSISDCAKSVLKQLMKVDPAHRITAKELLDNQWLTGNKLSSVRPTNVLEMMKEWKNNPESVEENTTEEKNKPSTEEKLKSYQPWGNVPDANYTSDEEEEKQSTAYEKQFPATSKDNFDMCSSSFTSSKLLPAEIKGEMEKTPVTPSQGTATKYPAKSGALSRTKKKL

[5] = target: T2, Serine/threonine-protein kinase Nek1 (Homo sapiens) (UniProt Q96PY6); experiment: Inhibition of NEK1 at 1 uM
T2 sequence (whole entry): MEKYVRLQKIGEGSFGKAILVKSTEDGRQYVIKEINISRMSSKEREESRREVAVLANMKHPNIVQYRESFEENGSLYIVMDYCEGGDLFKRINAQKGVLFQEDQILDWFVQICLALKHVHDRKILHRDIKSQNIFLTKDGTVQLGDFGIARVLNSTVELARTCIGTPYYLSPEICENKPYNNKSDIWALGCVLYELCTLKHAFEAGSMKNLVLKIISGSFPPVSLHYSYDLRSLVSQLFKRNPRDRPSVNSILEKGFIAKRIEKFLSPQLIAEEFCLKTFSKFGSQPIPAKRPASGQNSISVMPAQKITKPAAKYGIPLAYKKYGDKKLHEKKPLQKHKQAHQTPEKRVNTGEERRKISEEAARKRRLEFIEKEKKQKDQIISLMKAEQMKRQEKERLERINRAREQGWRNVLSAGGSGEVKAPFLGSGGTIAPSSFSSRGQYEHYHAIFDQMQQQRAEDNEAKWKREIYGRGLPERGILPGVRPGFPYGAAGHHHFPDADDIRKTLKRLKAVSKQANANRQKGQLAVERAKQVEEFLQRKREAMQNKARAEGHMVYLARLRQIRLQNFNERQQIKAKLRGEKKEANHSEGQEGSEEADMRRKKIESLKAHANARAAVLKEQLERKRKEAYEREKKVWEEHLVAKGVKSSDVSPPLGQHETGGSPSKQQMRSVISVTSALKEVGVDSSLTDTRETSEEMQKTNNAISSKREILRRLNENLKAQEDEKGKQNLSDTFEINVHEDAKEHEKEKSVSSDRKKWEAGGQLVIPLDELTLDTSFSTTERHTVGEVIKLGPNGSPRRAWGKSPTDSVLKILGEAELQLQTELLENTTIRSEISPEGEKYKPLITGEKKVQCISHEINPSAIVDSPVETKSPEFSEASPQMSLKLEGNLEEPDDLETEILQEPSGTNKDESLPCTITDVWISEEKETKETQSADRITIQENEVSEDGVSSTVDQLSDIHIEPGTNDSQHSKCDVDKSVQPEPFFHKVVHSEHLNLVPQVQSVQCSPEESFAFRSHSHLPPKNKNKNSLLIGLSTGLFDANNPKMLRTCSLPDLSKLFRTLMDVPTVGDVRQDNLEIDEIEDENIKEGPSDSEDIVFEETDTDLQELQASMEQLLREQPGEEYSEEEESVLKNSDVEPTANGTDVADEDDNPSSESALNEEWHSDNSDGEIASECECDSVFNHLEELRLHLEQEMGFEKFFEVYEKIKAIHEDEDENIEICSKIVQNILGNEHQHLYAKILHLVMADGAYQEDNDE

[6] = target: Mitogen-activated protein kinase kinase kinase 4 (Homo sapiens) (UniProt Q9Y6R4); experiment: Inhibition of MAP3K4 at 1 uM
Mitogen-activated protein kinase kinase kinase 4 (Homo sapiens), sequence (Q9Y6R4 whole entry): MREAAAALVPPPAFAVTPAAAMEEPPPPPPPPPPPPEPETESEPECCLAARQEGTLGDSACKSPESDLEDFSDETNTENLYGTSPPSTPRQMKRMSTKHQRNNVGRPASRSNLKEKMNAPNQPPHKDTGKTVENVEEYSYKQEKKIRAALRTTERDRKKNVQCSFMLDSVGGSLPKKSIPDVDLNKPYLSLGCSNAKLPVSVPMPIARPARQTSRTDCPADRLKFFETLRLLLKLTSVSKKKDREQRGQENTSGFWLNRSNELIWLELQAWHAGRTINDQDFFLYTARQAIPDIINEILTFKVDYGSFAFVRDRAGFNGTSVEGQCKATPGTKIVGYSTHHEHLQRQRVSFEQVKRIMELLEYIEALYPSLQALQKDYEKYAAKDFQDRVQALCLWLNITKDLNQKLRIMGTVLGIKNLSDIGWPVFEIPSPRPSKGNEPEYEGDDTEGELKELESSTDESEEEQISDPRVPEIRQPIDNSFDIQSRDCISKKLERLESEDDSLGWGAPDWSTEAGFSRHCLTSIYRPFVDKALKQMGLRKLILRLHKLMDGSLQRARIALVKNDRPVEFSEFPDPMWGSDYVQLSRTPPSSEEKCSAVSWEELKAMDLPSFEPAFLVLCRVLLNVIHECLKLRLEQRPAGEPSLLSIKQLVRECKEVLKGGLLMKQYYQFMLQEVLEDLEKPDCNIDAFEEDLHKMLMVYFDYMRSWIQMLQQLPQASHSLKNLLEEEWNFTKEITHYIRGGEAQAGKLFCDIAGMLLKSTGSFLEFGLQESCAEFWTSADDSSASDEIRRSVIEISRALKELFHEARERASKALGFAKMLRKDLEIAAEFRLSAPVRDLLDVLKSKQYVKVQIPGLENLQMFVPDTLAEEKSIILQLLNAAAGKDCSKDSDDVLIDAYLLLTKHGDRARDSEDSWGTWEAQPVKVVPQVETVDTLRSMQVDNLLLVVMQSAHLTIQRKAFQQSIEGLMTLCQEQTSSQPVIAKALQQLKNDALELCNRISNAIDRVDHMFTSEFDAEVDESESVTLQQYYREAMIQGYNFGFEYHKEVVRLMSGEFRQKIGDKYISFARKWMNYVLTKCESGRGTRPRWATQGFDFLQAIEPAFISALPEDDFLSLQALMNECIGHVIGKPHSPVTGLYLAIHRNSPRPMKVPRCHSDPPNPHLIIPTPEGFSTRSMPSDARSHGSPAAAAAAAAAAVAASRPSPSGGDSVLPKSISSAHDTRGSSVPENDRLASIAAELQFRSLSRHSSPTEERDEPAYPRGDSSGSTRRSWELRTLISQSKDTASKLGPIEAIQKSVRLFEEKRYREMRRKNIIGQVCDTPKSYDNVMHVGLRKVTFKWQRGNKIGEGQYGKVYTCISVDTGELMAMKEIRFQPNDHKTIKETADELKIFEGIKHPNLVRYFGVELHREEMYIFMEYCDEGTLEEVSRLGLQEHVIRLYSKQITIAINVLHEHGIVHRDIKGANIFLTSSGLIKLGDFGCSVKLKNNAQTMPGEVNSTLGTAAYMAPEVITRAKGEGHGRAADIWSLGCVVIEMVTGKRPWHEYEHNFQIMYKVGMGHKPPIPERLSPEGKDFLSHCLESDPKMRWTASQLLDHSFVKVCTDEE

[7] = target: T3, Serine/threonine-protein kinase D3 (Homo sapiens) (UniProt O94806); experiment: Inhibition of PRKD3 at 1 uM
T3 sequence (whole entry): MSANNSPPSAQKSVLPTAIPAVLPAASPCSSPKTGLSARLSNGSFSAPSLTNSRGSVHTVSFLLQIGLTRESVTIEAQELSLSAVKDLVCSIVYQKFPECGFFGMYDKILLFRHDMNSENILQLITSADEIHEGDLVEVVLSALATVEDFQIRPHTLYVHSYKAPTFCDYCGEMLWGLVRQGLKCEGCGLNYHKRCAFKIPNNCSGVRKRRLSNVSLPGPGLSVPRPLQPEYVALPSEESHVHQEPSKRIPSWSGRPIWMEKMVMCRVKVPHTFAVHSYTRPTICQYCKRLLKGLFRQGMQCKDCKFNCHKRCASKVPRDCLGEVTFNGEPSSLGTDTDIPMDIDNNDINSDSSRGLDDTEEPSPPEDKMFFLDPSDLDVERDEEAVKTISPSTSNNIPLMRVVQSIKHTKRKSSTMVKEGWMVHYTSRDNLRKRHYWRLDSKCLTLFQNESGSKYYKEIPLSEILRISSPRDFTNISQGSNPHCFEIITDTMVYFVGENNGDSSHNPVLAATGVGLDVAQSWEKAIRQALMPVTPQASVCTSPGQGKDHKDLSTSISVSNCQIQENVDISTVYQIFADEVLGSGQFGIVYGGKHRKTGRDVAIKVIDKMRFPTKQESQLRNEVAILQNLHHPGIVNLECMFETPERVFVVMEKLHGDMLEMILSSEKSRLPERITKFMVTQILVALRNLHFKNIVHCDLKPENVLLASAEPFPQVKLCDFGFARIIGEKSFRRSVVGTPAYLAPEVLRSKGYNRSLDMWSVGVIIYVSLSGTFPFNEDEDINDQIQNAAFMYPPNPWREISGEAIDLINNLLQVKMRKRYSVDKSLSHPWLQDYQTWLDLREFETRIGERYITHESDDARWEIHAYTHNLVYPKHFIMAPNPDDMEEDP

Calcium/calmodulin-dependent protein kinase type 1 (Homo sapiens), sequence (Q14012 whole entry, looked up): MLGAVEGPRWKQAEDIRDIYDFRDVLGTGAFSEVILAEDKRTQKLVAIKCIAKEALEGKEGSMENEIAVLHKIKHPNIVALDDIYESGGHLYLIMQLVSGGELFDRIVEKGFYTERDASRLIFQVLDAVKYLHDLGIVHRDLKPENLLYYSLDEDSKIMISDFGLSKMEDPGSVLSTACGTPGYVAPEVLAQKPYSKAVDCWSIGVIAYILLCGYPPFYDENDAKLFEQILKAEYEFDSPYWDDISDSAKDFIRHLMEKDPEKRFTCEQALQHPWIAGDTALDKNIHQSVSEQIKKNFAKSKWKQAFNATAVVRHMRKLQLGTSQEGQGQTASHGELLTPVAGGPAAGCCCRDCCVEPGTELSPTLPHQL

Row | SMILES | inhibition [1] | inhibition [2] | inhibition [3] | inhibition [4] | inhibition [5] | inhibition [6] | inhibition [7]
1 | CN1CCN(c2ccc(-c3cnc4c(c3)N(Cc3cc(Cl)ccc3Cl)CCN4)cn2)CC1 | < 50% | < 50% | < 50% | < 50% | < 50% | < 50% | < 50%
2 | CN1CCN(c2ccc(-c3cnc4c(c3)N(Cc3cc(Cl)ccc3C(F)(F)F)CCN4)cn2)CC1 | < 50% | < 50% | < 50% | < 50% | < 50% | < 50% | < 50%
3 | CN1CCN(c2ccc(-c3cnc4c(c3)N(Cc3c(F)ccc(F)c3Cl)CCN4)cn2)CC1 | < 50% | < 50% | < 50% | < 50% | < 50% | < 50% | < 50%
4 | O=C(c1ccc(-c2cnc3c(c2)N(Cc2cc(Cl)ccc2C(F)(F)F)CCN3)cc1)N1CCC(N2CCCC2)CC1 | < 50% | – | < 50% | 79.8% | < 50% | < 50% | –
5 | COC1CCN(C(=O)c2ccc(-c3cnc4c(c3)N(Cc3cc(Cl)ccc3C(F)(F)F)CCN4)cc2)CC1 | < 50% | – | < 50% | – | < 50% | – | –
6 | FC(F)(F)c1ccc(Cl)cc1CN1CCNc2ncc(-c3ccnc(N4CCNCC4)c3)cc21 | < 50% | < 50% | < 50% | < 50% | < 50% | < 50% | < 50%
7 | CN1CCN(c2ccc(-c3cnc4c(c3)N(Cc3cc(F)ccc3F)CCN4)cn2)CC1 | < 50% | < 50% | < 50% | < 50% | < 50% | < 50% | < 50%
8 | O=C(c1ccc(-c2cnc3c(c2)N(Cc2cc(Cl)ccc2C(F)(F)F)CCN3)cc1)N1CCCCC1 | < 50% | – | < 50% | – | – | < 50% | –
9 | CC(=O)N1CCN(c2cc(-c3cnc4c(c3)N(Cc3cc(Cl)ccc3C(F)(F)F)CCN4)ccn2)CC1 | < 50% | < 50% | < 50% | < 50% | < 50% | < 50% | < 50%
10 | O=C(O)c1ccc(-c2cnc3c(c2)N(Cc2cc(Cl)ccc2C(F)(F)F)CCN3)cc1 | < 50% | – | < 50% | – | – | < 50% | –
